This note sets out measurements from ChEMBL document CHEMBL1914452, “Arene- and quinoline-sulfonamides as novel 5-HT7 receptor ligands” (Bioorg Med Chem, 2011).

In assay [1] the target is T1, 5-hydroxytryptamine receptor 7 (Homo sapiens, UniProt P34969). Put plainly: Displacement of [3H]-5-CT from human 5-HT7 receptor expressed in HEK293 cells after 1 hr by liquid scintillation counting. In kind it is cell-based. Summed up: (§1)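 Competition binding with 7–9 compound concentrations, each run in triplicate. 5-HT1A, 5-HT2A and α1 sites were native. 5-HT6 used [3H]-LSD and 5-HT7 used [3H]-5-CT, both on cloned human receptors stably expressed in HEK293 cells. After incubation, samples were vacuum-filtered through GF/B filters and washed with ice-cold buffer. Bound radioactivity was counted by liquid scintillation.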
On the technique in general: Loss of bound radioactivity is the signal in a displacement assay; it reports binding, not function.

The target in assay [2] is T2, 5-hydroxytryptamine receptor 1A (Rattus norvegicus, UniProt P19327).
T2 sequence (P19327 whole entry): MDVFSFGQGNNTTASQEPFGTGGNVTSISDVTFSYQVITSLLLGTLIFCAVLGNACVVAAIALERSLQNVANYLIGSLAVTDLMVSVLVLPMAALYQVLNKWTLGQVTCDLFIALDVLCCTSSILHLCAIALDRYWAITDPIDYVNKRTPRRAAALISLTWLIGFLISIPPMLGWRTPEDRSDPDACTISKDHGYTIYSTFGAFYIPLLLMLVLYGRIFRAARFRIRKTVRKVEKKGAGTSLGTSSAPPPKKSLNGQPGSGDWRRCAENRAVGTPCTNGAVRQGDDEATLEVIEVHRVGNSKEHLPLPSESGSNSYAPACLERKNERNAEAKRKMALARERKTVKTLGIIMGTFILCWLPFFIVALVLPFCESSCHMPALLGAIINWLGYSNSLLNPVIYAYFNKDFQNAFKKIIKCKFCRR
Description: Displacement of [3H]-8-OH-DPAT from 5-HT1A receptor in rat hippocampus by liquid scintillation counting. In kind it is tissue-based. Summed up: as §1

Assay [3] deals with HEK293. Description: Selectivity ratio of Ki for 5-HT1A receptor in rat hippocampus to Ki for human 5-HT7 receptor expressed in HEK293 cells. In kind it is cell-based.
The target in assay [4] is 5-hydroxytryptamine receptor 6 (Homo sapiens, UniProt P50406). Put plainly: Displacement of [3H]-LSD from human 5-HT6 receptor expressed in HEK293 cells after 1 hr by liquid scintillation counting. In kind it is cell-based. Summed up: as §1
Assay [5] addresses 5-hydroxytryptamine receptor 2A (Rattus norvegicus, UniProt P14842). Put plainly: Displacement of [3H]-ketanserin from 5-HT2A receptor in rat cortex by liquid scintillation counting. Summed up: as §1
Assay [6] addresses T3, Adrenergic receptor alpha-1 (Rattus norvegicus, UniProt P15823+P23944+P43140).
T3 sequence (P15823 whole entry): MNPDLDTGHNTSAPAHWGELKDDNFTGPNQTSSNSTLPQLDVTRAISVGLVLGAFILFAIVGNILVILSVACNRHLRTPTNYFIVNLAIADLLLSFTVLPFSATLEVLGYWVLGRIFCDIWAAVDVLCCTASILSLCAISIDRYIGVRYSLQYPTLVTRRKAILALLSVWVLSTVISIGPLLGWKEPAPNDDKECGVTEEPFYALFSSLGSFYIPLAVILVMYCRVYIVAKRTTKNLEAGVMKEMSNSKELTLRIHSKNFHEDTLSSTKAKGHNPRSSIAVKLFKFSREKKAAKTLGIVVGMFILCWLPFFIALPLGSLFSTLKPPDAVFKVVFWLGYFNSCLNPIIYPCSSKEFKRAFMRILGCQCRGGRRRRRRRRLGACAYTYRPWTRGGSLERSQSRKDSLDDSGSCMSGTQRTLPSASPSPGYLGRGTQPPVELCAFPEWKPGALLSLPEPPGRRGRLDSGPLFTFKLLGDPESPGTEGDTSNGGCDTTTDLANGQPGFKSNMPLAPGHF
T3 sequence (P23944 whole entry): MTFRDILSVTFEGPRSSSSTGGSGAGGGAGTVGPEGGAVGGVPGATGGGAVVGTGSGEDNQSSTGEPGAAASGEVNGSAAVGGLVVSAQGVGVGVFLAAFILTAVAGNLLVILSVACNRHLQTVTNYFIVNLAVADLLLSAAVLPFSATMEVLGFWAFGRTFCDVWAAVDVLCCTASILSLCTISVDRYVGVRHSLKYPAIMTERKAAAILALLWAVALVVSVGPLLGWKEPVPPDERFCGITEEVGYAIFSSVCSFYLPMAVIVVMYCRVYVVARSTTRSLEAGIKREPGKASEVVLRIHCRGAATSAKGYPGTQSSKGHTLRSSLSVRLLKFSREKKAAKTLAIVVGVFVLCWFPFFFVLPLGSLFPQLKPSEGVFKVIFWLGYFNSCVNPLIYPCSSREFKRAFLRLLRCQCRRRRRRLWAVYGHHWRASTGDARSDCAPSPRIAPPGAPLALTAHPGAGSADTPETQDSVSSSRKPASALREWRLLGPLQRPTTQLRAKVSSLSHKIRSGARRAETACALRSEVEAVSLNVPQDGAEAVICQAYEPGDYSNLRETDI
T3 sequence (P43140 whole entry): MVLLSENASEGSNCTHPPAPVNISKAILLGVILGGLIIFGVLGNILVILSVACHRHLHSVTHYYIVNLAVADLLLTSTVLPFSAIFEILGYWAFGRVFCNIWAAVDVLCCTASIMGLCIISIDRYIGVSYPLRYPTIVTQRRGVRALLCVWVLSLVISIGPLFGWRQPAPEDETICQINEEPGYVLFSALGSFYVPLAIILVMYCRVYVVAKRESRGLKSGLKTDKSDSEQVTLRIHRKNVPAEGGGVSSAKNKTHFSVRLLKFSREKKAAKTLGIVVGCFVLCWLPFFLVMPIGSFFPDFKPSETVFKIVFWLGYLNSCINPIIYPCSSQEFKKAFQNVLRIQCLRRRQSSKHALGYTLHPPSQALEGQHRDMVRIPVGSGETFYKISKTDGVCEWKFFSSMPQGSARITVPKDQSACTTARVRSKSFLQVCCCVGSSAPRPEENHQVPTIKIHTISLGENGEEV
Description: Displacement of [3H]-prazosin from alpha 1 receptor in rat cortex by liquid scintillation counting. Summed up:
as §1

Assay [7] has as its system Mus musculus. Description: Antidepressant like activity in Albino Swiss mouse assessed as reduction of immobility time at 20 mg/kg, ip administered 30 mins before test measured during final 4 mins of the 6 mins session by forced swimming test (reference value: 165 +/- 9.6 sec). It is filed as functional. As to conditions: route intraperitoneal.
Assay [8] relates to Mus musculus. Put plainly: Antidepressant like activity in Albino Swiss mouse assessed as reduction of immobility time at 10 mg/kg, ip administered 30 mins before test measured during final 4 mins of the 6 mins session by forced swimming test (reference value: 165 +/- 9.6 sec). It is filed as functional. The conditions noted are these: route intraperitoneal.
Assay [9] deals with Mus musculus. Put plainly: Antidepressant like activity in Albino Swiss mouse assessed as reduction of immobility time at 5 mg/kg, ip administered 30 mins before test measured during final 4 mins of the 6 mins session by forced swimming test (reference value: 165 +/- 9.6 sec). It is filed as functional. The conditions noted are these: route intraperitoneal.
Assay [10] deals with T1, 5-hydroxytryptamine receptor 7. Description: Antagonist activity at human 5-HT7 receptor expressed in CHO cells assessed as inhibition of serotonin-induced intracellular cAMP accumulation preincubated for 20 mins measured after 10 mins by radioimmunoassay. In kind it is functional, cell-based. Background: cAMP levels reflect the balance of adenylyl cyclase and phosphodiesterase activity.

T1 sequence (P34969 whole entry): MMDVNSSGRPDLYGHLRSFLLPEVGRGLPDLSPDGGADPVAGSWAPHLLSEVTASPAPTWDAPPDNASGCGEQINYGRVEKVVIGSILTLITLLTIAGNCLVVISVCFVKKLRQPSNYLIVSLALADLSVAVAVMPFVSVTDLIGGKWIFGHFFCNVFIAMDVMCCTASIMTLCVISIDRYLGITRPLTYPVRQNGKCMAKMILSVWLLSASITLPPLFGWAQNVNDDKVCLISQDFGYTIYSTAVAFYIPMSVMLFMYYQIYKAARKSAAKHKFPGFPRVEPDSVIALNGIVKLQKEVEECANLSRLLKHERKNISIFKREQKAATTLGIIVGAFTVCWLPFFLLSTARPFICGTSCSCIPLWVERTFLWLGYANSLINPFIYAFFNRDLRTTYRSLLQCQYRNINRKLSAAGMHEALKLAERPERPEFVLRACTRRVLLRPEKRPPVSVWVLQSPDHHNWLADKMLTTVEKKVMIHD
5-hydroxytryptamine receptor 2A, sequence (P14842 whole entry): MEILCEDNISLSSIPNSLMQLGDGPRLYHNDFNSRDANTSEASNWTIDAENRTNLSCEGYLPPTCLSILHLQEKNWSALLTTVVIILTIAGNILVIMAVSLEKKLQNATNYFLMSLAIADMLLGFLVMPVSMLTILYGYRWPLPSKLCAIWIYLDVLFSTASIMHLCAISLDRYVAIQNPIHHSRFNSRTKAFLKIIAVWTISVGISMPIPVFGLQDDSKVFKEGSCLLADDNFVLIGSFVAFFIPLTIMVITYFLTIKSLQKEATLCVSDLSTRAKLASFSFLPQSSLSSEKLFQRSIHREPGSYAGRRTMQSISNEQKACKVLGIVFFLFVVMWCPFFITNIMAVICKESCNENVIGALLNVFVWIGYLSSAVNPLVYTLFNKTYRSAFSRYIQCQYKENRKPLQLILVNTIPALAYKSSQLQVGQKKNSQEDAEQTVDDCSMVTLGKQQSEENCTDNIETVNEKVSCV
5-hydroxytryptamine receptor 6, sequence (P50406 whole entry): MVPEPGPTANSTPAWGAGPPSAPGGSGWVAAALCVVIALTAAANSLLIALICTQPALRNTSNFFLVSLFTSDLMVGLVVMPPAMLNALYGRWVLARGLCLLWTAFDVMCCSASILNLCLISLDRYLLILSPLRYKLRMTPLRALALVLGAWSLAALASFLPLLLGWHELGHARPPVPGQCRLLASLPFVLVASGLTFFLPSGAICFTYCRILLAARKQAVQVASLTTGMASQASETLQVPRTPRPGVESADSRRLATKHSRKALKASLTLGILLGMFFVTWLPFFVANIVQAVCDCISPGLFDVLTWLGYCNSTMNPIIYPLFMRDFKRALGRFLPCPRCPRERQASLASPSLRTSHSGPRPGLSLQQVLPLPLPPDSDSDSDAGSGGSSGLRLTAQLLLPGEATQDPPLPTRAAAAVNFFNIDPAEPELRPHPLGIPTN

As to `O=S(=O)(NCCCN1CCC2CCCCC2C1)c1ccc2ncccc2c1` (stereo not given), the inhibition constant (Ki) (in general, a measure of affinity in units of concentration, obtained from inhibition or displacement) was found to be 1420 nM in assay [1] and 4310 nM in assay [2]. Besides, the Ratio Ki in assay [3] turned out to be 3.
With `O=S(=O)(NCCCCN1CCC2CCCCC2C1)c1cccc2cccnc12` (stereo not given), the inhibitory constant (Ki) was 1260 nM in assay [1] and 3570 nM in [2]. In [3], the Ratio Ki was 2.8.
In the same order, the values of `CCN(CCCCN1CCN(c2ccccc2OC)CC1)S(=O)(=O)c1cnc2ccccc2c1` are 38 nM, 9.3 nM and 0.2.
In the same order, the values of `O=S(=O)(NCCCCN1CCC2CCCCC2C1)c1cnc2ccccc2c1` (stereo not given) are 995 nM, 1450 nM and 1.5.
For `CCN(CCCCN1CCN(c2ccccc2OC)CC1)S(=O)(=O)c1ccc2ncccc2c1`, the Ki in assay [1] amounted to 41 nM; in [2], 21 nM. For the same molecule, the Ratio Ki in assay [3] was determined as 0.5.
Molecule `NCCN(CCCN1CCc2ccccc2C1)S(=O)(=O)c1ccccc1` had an inhibition constant (Ki) in assay [1] of 267 nM.
Still for that read-out and setting: to `CCN(CCCN1CCN(c2ccccc2OC)CC1)S(=O)(=O)c1ccc(C)cc1` belongs 19 nM.
The same measure, in the same setting: the figure for `O=S(=O)(NCCCCN1CCc2ccccc2C1)c1cccc2ccccc12` is 296 nM.
For the molecule `O=S(=O)(NCCCCN1CCc2ccccc2C1)c1ccccc1`, in assay [1], the affinity, expressed as Ki, was 94 nM.
On to `COc1ccccc1N1CCN(CCCNS(=O)(=O)c2cccc3cccnc23)CC1`, for which the Ki is 90 nM in assay [1], 1640 nM in assay [4], 2160 nM in assay [5] and 37 nM in assay [2]. Besides, the Ratio Ki in assay [3] was 0.4.
For the molecule `CCN(CCCCCN1CCC2CCCCC2C1)S(=O)(=O)c1cccc2cccnc12` (stereo not given), the Ki in assay [1] was 33 nM; in assay [4], 4590 nM; in [6], 92 nM; in assay [5], 1790 nM; in assay [2] it was 313 nM. In addition, the Time in assay [7] is 181.2 s; in assay [8], 158.6 s; in assay [9], 144.8 s. In assay [3], the Ratio Ki is 9.5. Further, the Kb (usually the equilibrium dissociation constant of an antagonist, usually derived from a functional assay) in [10] is 1300 nM.
For the molecule `O=S(=O)(NCCCCN1CCc2ccccc2C1)c1cccc2cccnc12`, the Ki in [1] was found to be 88 nM; in assay [4], 1460 nM; in assay [5], 4180 nM; in assay [2] it was 271 nM. Also, the Ratio Ki in assay [3] was found to be 3.
For the molecule `COc1ccccc1N1CCN(CCCCNS(=O)(=O)c2cccc3cccnc23)CC1`, the Ki in [1] was 55 nM; in assay [2] it was 53 nM. For the same molecule, the Ratio Ki in [3] was determined as 0.9.
For the molecule `CCN(CCCCN1CCC2CCCCC2C1)S(=O)(=O)c1cnc2ccccc2c1` (stereo not given), the Ki is 187 nM in assay [1], 14500 nM in assay [4], 5090 nM in assay [5] and 325 nM in assay [2]. In addition, the Ratio Ki in assay [3] stood at 1.7.
Turning to `NCCCN(CCN1CCc2ccccc2C1)S(=O)(=O)c1ccccc1`, affinity in assay [1] was put at a Ki of 3010 nM.
As for `O=S(=O)(NCCCCN1CCc2ccccc2C1)c1ccc2ncccc2c1`, the Ki in assay [1] turned out to be 224 nM; in assay [4] it was 8250 nM; in assay [5], 1520 nM; in assay [2], 233 nM. The Ratio Ki in assay [3] worked out at 1.
`O=S(=O)(NCCN1CCc2ccccc2C1)c1ccc2ccccc2c1` registered a Ki in [1] of 78 nM.
Take `O=S(=O)(NCCCCN1CCc2ccccc2C1)c1cnc2ccccc2c1`: the inhibition constant Ki was 228 nM in assay [1], 8640 nM in assay [4], 590 nM in [5] and 305 nM in [2]. Besides, the Ratio Ki in [3] amounted to 1.3.
In the case of `COc1cccc2c1CCN(CCCNS(=O)(=O)c1cccc3ccccc13)C2`, the inhibition constant Ki in [1] turned out to be 360 nM.
Regarding `COc1ccccc1N1CCN(CCCNS(=O)(=O)c2ccc3ncccc3c2)CC1`, the Ki in assay [1] was found to be 156 nM; in [4] it was 2840 nM; in assay [5], 825 nM; in [2], 18 nM. In assay [3], the Ratio Ki worked out at 0.1.
As to `NCCCN(CCCN1CCc2ccccc2C1)S(=O)(=O)c1ccccc1`, the affinity in [1] corresponds to a Ki of 335 nM.
Molecule `O=S(=O)(NCCCCN1CCc2ccccc2C1)c1ccc2ccccc2c1` had an inhibitory constant (Ki) in assay [1] of 64 nM.
Consider `COc1ccccc1N1CCN(CCCCNS(=O)(=O)c2cnc3ccccc3c2)CC1`, for which the results for the Ki in [1] and in [2] were 79 nM and 3.7 nM, respectively. Further, in [3], the Ratio Ki was determined as 0.05.
The matching figures for `CCN(CCCCN1CCN(c2ccccc2OC)CC1)S(=O)(=O)c1cccc2cccnc12`: 37 nM, 30 nM and 0.8.
Take `O=S(=O)(NCCCCN1CCc2sccc2C1)c1cnc2ccccc2c1`: the inhibition constant (Ki) in assay [1] was found to be 506 nM; in [4], 17400 nM; in assay [5], 1080 nM; in assay [2], 986 nM. Besides, the Ratio Ki in [3] amounted to 1.9.
The matching figures for `O=S(=O)(NCCCCN1CCc2sccc2C1)c1ccc2cccnc2c1`: 334 nM, 17500 nM, 2650 nM, 483 nM and 1.4.
Regarding `O=S(=O)(NCCCN1CCc2ccccc2C1)c1ccc2ccccc2c1`, the inhibitory constant (Ki) in [1] is 80 nM.
On to `COc1ccccc1N1CCN(CCCCNS(=O)(=O)c2ccc3ncccc3c2)CC1`, for which the Ki in assay [1] is 132 nM; in [2], 40 nM. In addition, the Ratio Ki in assay [3] turned out to be 0.3.
In assay [1], `NCCCN(CCCCN1CCc2ccccc2C1)S(=O)(=O)c1ccccc1` gave a Ki of 235 nM.
Still for that read-out and setting: the figure for `O=S(=O)(NCCCN1CCc2ccccc2C1)c1ccccc1` is 270 nM; for `O=S(=O)(NCCN1CCc2ccccc2C1)c1ccccc1` it is 773 nM.
For the molecule `CCN(CCCN1CCN(c2ccccc2OC)CC1)S(=O)(=O)c1ccc2ncccc2c1`, the inhibition constant (Ki) stood at 29 nM in assay [1], 1920 nM in assay [4], 1320 nM in [5] and 25 nM in assay [2]. Also, in assay [3], the Ratio Ki was found to be 0.9.
